The text below walks through data of ChEMBL document CHEMBL1137001, “Synthesis and evaluation of 9-O-substituted berberine derivatives containing aza-aromatic terminal group as highly selective telomeric G-quadruplex stabilizing ligands” (Bioorg Med Chem Lett, 2009).

Experiment [1] deals with Nucleic Acid. Kind of experiment: Binding affinity to human telomeric G-quadruplex F21T DNA assessed as change in melting temperature at 2.0 uM by FRET assay. It counts as nucleic-acid assay.
For experiment [2], the system named is Nucleic Acid. Kind of experiment: Binding affinity to hairpin duplex F10T DNA assessed as change in melting temperature at 2.0 uM by FRET assay.
Experiment [3] can be described thus: Inhibition of telomerase from human MCF7 cellular extract by cell free TRAP assay. Summed up:
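TRAP assay. Compounds at various concentrations were added to a telomerase reaction mixture containing extract from cracked MCF-7 breast carcinoma cells, and IC50 values were derived.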

Experiment [4] relates to Nucleic Acid. Kind of experiment: Inhibition of G-quadruplex HTG21 oligomer hybridization by PCR stop assay. It counts as nucleic-acid assay. Summed up: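 HTG21 was amplified by PCR in the presence of compound, and products were separated on gel. IC50 is the concentration that inhibits amplification by 50%.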
In experiment [5] the test system is Nucleic Acid. The experiment in a line: Induction of G-quadruplex structure formation in HTG21 oligomer assessed as formation of antiparallel quadruplex structure by CD spectroscopy. It counts as nucleic-acid assay.

Active and inactive are the calls of the source. The rule behind the calls is not given here.

For `COc1ccc2cc3[n+](cc2c1OCCC[n+]1cccc(C)c1)CCc1cc2c(cc1-3)OCO2`, the ΔTm (in general, the shift of the melting midpoint relative to a reference) stood at 21 °C in the experiment with Nucleic Acid [1] and 0.5 °C with Nucleic Acid [2]. The values for the IC50 (in experiment [3]; in the experiment on Nucleic Acid [4]) were 14 µM and 6 µM, respectively.
For the compound `COc1ccc2cc3[n+](cc2c1OCCCn1cc[n+](C)c1)CCc1cc2c(cc1-3)OCO2`, the ΔTm in the experiment on Nucleic Acid [1] is 17 °C; with Nucleic Acid [2] it was 0 °C. Moreover, the values for the IC50 (in experiment [3]; in the experiment on Nucleic Acid [4]) were 16 µM and 8 µM, respectively.
Taken in the same sequence, the figures for `COc1ccc2cc3[n+](cc2c1OCCC[n+]1cccc(F)c1)CCc1cc2c(cc1-3)OCO2` were 20 °C, 0 °C, 16 µM and 6 µM.
Take `COc1ccc2cc3[n+](cc2c1OCCC[n+]1cccc2ccccc21)CCc1cc2c(cc1-3)OCO2`: the ΔTm in the experiment with Nucleic Acid [1] is 20 °C; in the experiment with Nucleic Acid [2] it was 0 °C. Besides, the IC50 – broadly, the concentration that gives 50% inhibition – came out at 15 µM in experiment [3] and 8 µM in the experiment on Nucleic Acid [4].
Regarding `COc1ccc2cc3[n+](cc2c1OCCCn1ccc(N)nc1=O)CCc1cc2c(cc1-3)OCO2`, the ΔTm with Nucleic Acid [1] came to 13 °C; in the experiment with Nucleic Acid [2] it was 0 °C. For the same compound, the IC50 in experiment [3] stood at 22 µM; in the experiment with Nucleic Acid [4], 14 µM.
Taken in the same sequence, the figures for `COc1ccc2cc3[n+](cc2c1OCCCCC[n+]1ccccc1)CCc1cc2c(cc1-3)OCO2` were 21 °C, 0.5 °C, 15 µM and 7 µM.
Take `COc1ccc2cc3[n+](cc2c1OCCCCCC[n+]1ccccc1)CCc1cc2c(cc1-3)OCO2`: the ΔTm with Nucleic Acid [1] came out at 20 °C; in the experiment on Nucleic Acid [2], 0 °C. The results for the IC50 (in experiment [3]; in the experiment with Nucleic Acid [4]) were 15 µM and 4 µM, respectively.
For `COc1ccc2cc3[n+](cc2c1OCCCN1CCCCC1)CCc1cc2c(cc1-3)OCO2`, the IC50 in experiment [3] turned out to be 16 µM; in the experiment on Nucleic Acid [4] it was 7 µM.
Take `COc1ccc2cc3[n+](cc2c1OCCCOc1ccncc1)CCc1cc2c(cc1-3)OCO2`: the figures for the ΔTm in the experiment with Nucleic Acid [1] and with Nucleic Acid [2] were 10 °C and 0 °C, respectively. Besides, the values for the IC50 (in experiment [3]; in the experiment with Nucleic Acid [4]) were 28 µM and 12 µM, respectively.
`COc1ccc2cc3[n+](cc2c1OCCC[n+]1ccc(N(C)C)cc1)CCc1cc2c(cc1-3)OCO2`: the ΔTm was found to be 25 °C with Nucleic Acid [1] and 0 °C in the experiment with Nucleic Acid [2]. In the experiment on Nucleic Acid [5], the result was Active. Further, the IC50 in experiment [3] amounted to 14 µM; with Nucleic Acid [4] it was 4 µM.
`COc1ccc2cc3[n+](cc2c1OC)CCc1cc2c(cc1-3)OCO2`: the values for the ΔTm in the experiment on Nucleic Acid [1] and with Nucleic Acid [2] were 4 °C and 1 °C, respectively.
Consider `COc1ccc2cc3[n+](cc2c1OCCC[n+]1ccccc1)CCc1cc2c(cc1-3)OCO2`, for which the ΔTm in the experiment with Nucleic Acid [1] was determined as 18 °C; in the experiment on Nucleic Acid [2] it was 0.5 °C. In addition, the IC50 in experiment [3] stood at 17 µM; with Nucleic Acid [4] it was 8 µM.
